ChEMBL document CHEMBL3785055, “Arginine-linked neomycin B dimers: synthesis, rRNA binding, and resistance enzyme activity” (Medchemcomm, 2016)
Values after ≈ are worked out from the molar mass of the structure shown. Active and inactive are the calls of the source. The calls are words filed in the database; no cut-off is given here.

Columns and labels:
[1] = test system: Escherichia coli; assay: Displacement of F-NEO from Escherichia coli rRNA A-site at 0.1 uM by fluorescence assay
Method in brief: (§1)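 Single-point competitive screen: compound at 0.1 μM added to 0.1 μM F-NEO:A-site RNA complex. Displacement read as emission increase over complex alone (ΔF), expressed as % of fluorescence of 0.1 μM F-NEO. Buffer 10 mM HEPES, 50 mM NaCl, 0.4 mM EDTA, pH 7.0; at least duplicates.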

[2] = species on record: Homo sapiens; assay: Displacement of F-NEO from human rRNA A-site at 0.1 uM by fluorescence assay; method in brief: as §1
[3] = test system: Bacillus cereus; assay: Antibacterial activity against Bacillus cereus ATCC 11778 after 16 to 20 hrs by MTT assay; format: functional
Method in brief: (§2)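 Strains grown in LB 24 h at 37 °C, 250 rpm; overnight culture diluted 1:1000, grown 4 h, diluted 1:1000 again and added to microplates. Incubation 16–20 h at 37 °C; growth read visually and with MTT (1 mg/mL).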

[4] = test system: Staphylococcus epidermidis; assay: Antibacterial activity against Staphylococcus epidermidis ATCC 12228 after 16 to 20 hrs by MTT assay; format: functional; method in brief: as §2
[5] = test system: Staphylococcus aureus; assay: Antibacterial activity against Staphylococcus aureus ATCC 25923 after 16 to 20 hrs by MTT assay; format: functional; method in brief: as §2
[6] = Displacement of F-NEO from Escherichia coli rRNA A-site by fluorescence assay
[7] = Displacement of F-NEO from human rRNA A-site by fluorescence assay
[8] = Selectivity factor, ratio of IC50 for human rRNA A-site to IC50 for Escherichia coli rRNA A-site
Method in brief: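 Ratio from F-NEO displacement titrations, 0.002–2.0 μM compound against 0.1 μM F-NEO:A-site complex (485/535 nm). Measured IC50 stands in for the unmeasurable competition constants in Kd(human)/Kd(E. coli) = 5.75 × K(E. coli)/K(human). Buffer 10 mM HEPES, 50 mM NaCl, 0.4 mM EDTA, pH 7.0.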

[9] = test system: Escherichia coli; assay: Activity at Escherichia coli AAC(3)-4 at 100 uM in presence of AcCoA by Ellmans method relative to NEO
Method in brief: (§3)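 Acetylation followed by Ellman's method at 412 nm, 2 mM DTNB, 100 μM compound, 25 °C, triplicate, rates normalized to NEO. AcCoA 500 μM for Eis, 150 μM for AAC(3)-IV; enzyme 0.5 μM for Eis, 0.125 μM for AAC(3)-IV; 50 mM buffer.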

[10] = test system: Staphylococcus aureus; assay: Activity at Staphylococcus aureus APH(2'')-1a at 100 uM in presence of […] by […] relative to NEO
[11] = test system: Mycobacterium tuberculosis; assay: Activity at Mycobacterium tuberculosis AAC(2')-1c at 100 uM in presence of AcCoA by Ellmans method relative to NEO
Method in brief: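 N-acetylation by AAC(2')-Ic (0.125 μM enzyme) of 100 μM compound with 150 μM AcCoA and 2 mM DTNB in 100 mM buffer, 25 °C. Thiol release followed at 412 nm (ε = 14,150 M⁻¹cm⁻¹). Rates normalized to neomycin B, triplicate.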

[12] = test system: Staphylococcus aureus; assay: Activity at Staphylococcus aureus AAC(6')-1e/APH(2'')-1a in presence of AcCoA by Ellmans method relative to NEO
[13] = Activity at APH(3')-1a (unknown origin) at 100 uM in presence of […] by […] relative to NEO
[14] = Activity at Eis (unknown origin) at 100 uM in presence of AcCoA by Ellmans method relative to NEO; method in brief: as §3

SMILES	Activity [1]	Activity [2]	MIC [3] [µM]	MIC [4] [µM]	MIC [5] [µM]	IC50 [6] [µM]	IC50 [7] [µM]	Ratio IC50 [8]	Activity [9]	Activity [10]	Activity [11]	Activity [12]	Activity [13]	Activity [14]
N=C(N)NCCC[C@H](N)C(=O)NCCCn1cc(-c2cccc(-c3cn(CCCNC(=O)[C@@H](N)CCCNC(=N)N)nn3)c2)nn1	inactive	inactive												
NC[C@@H]1O[C@@H](O[C@H]2[C@H](O[C@H]3O[C@@H](Cn4cc(-c5cc(C(=O)O)cc(-c6cn(C[C@H]7O[C@@H](O[C@@H]8[C@@H](O)[C@H](N)C[C@H](N)[C@H]8O[C@@H]8O[C@@H](CN)[C@H](O)[C@@H](O)[C@@H]8N)[C@H](O)[C@@H]7O[C@H]7O[C@@H](CN)[C@@H](O)[C@H](O)[C@H]7N)nn6)c5)nn4)[C@H](O[C@H]4O[C@@H](CN)[C@@H](O)[C@H](O)[C@H]4N)[C@@H]3O)[C@@H](O)[C@H](N)C[C@@H]2N)[C@@H](N)[C@H](O)[C@H]1O (stereo in doubt)			3 (≈ 4.35 µg/mL)	13 (≈ 18.8 µg/mL)	13 (≈ 18.8 µg/mL)	51	50	5.6	Active	inactive	inactive	inactive	inactive	inactive
N=C(N)NCCC[C@@H](NC(=O)c1cc(-c2cn(C[C@@H]3O[C@H](O[C@@H]4[C@@H](O)[C@H](N)C[C@H](N)[C@H]4O[C@@H]4O[C@@H](CN)[C@H](O)[C@@H](O)[C@@H]4N)[C@@H](O)[C@H]3O[C@H]3O[C@@H](CN)[C@@H](O)[C@H](O)[C@H]3N)nn2)cc(-c2cn(C[C@H]3O[C@@H](O[C@@H]4[C@@H](O)[C@H](N)C[C@H](N)[C@H]4O[C@@H]4O[C@@H](CN)[C@H](O)[C@@H](O)[C@@H]4N)[C@H](O)[C@@H]3O[C@H]3O[C@@H](CN)[C@@H](O)[C@H](O)[C@H]3N)nn2)c1)C(N)=O (stereo in doubt)			3 (≈ 4.81 µg/mL)	> 50	> 50	55	71	7.4	30%	inactive	inactive	inactive	inactive	inactive
